Activity calls are given as the source filed them.
How the values were obtained:
[1] = Neurotoxicity in Sprague-Dawley rat at 30 mg/kg, ip measured after 2 hrs by rotarod test; format: toxicity, organism-based; details: in vivo
How it was run: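 Rat neurotoxicity after i.p. or p.o. dosing was scored as animals impaired / animals tested at each time point. For p.o. dosing, TD50 was obtained by probit analysis.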

[2] = Neurotoxicity in CF-1 mouse at 100 mg/kg, ip measured after 0.25 hrs by rotarod test; format: toxicity, organism-based; details: in vivo
How it was run: (§1)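 Mice dosed i.p. were placed on a 1 in. knurled rod turning at 6 rpm. Toxicity was scored as failure to keep balance for at least 1 min, i.e. falling off three or more times. Results are reported as animals showing toxicity / animals tested at each time point.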

[3] = Neurotoxicity in CF-1 mouse at 220 mg/kg, ip measured after 4 hrs by rotarod test; format: toxicity, organism-based; details: in vivo; how it was run: as §1
[4] = system: Mus musculus; experiment: Anticonvulsant activity in CF-1 mouse assessed as protection against 44 mA current-induced seizure at 120 mg/kg, ip after 15 mins by 6 Hz psychomotor test; format: functional, organism-based
How it was run: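 Mice dosed i.p. (30, 100, 300 mg/kg; one line at 120 mg/kg read at 15 min). Corneal stimulation at 6 Hz, 44 mA for 3 s from a constant-current device induces a psychomotor seizure with stunned posture, forelimb automatisms, clonus, vibrissae twitching and Straub tail. Scored as number of animals protected / number tested (4 per group) at 0.5 and 2 h.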

[5] = system: Rattus norvegicus; experiment: Anticonvulsant activity in po dosed Sprague-Dawley rat model of maximal electroshock-induced seizure assessed as suppression of tonic hind limb extension; format: functional
How it was run: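 Rats dosed p.o. and tested by MES at 150 mA. ED50 derived by probit analysis from quantitative dose groups, run at the time of peak effect (hours).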

[6] = system: Rattus norvegicus; experiment: Anticonvulsant activity in hippocampal kindling Sprague-Dawley rat model assessed as decrease of seizure score at 100 mg/kg, ip administered as single dose measured up to 135 mins; format: functional, organism-based
How it was run: (§2)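 Rats implanted with a hippocampal electrode and kindled with suprathreshold trains (200 µA, 10 s, 50 Hz) every 30 min for 6 h on alternate days until fully kindled. One week later they received a single i.p. dose. Seizure score (Racine scale) and afterdischarge duration were recorded at 0–135 min and compared with the control stimulus given 15 min before dosing; each animal served as its own control. Values are mean ± SEM.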

[7] = system: Rattus norvegicus; experiment: Anticonvulsant activity in hippocampal kindling Sprague-Dawley rat model assessed as after discharge time at 100 mg/kg, ip administered as single dose measured after 135 mins; format: functional; how it was run: as §2
[8] = system: Astrocyte; experiment: Cytotoxicity against mouse astrocytes at 10 to 200 uM after 24 hrs by neutral red staining based microscopic analysis; format: cell-based
How it was run: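 Mouse astrocyte line seeded at 1×10^4 per well, treated 24 h later with 10–200 µM for 24 h. Medium then replaced with neutral red (4 µg ml⁻¹) in EMEM with 5% FBS for 3 h. Cells washed, dye extracted in ethanol/water/acetic acid, A540 read. Cytotoxicity (%) = (1 − sample A540/control A540) × 100.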

[9] = system: Mus musculus; experiment: Anticonvulsant activity in CF-1 mouse model of maximal electroshock-induced seizure assessed as suppression of tonic hind limb extension at 100 mg/kg, ip measured at 0.25 hrs post dose; format: functional, organism-based
How it was run: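 Mice dosed i.p. and given maximal electroshock at 50 mA. Read-out is protection, reported as number protected / number tested at 0.25, 0.5, 1 and 4 h after dosing.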

Compound | Activity [1] | Activity [2] | Activity [3] | Activity [4] | ED50 [5] [mg/kg] | Activity [6] | Time [7] [s] | Activity [8] | Activity [9]
Cc1cccc(C)c1OCC(=O)N[C@H](C)CO | Non-Toxic | Non-Toxic | Non-Toxic | Active | 12 | Active | 76 | Non-Toxic | 
CCC(O)CNC(=O)COc1c(C)cccc1C (centres undefined) |  |  |  |  |  |  |  |  | Active
